What was measured:
[1] = Cytotoxicity in human HepDE19 cells assessed as reduction in cell viability incubated for 5 days by CCK8 assay; assay type: cell-based
Procedure, shortened: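 HepDE19 cells were grown in DMEM-F12 with 10% FBS, penicillin/streptomycin and 0.5 mg/mL G418, then seeded at 5 × 10^3 cells/well. Compound exposure lasted 5 days. Viability was read with CCK-8 after 2 h at 37 °C, measuring OD450 and OD630. CC50 was the concentration killing 50% of cells; duplicate runs.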

[2] = Induction of CYP3A4 gene expression in cryopreserved human hepatocytes assessed as increase in CYP3A4 mRNA level at 10 uM incubated for 24 hrs by qRT-PCR analysis relative to rifampicin; assay type: ADME, cell-based
Procedure, shortened: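 Cryopreserved hepatocytes from one human donor were seeded at 1 × 10^6 cells/mL and cultured 24 h in serum-free Williams E. Compounds at 0.1, 1.0 and 10 µM (0.1% DMSO) were added in triplicate for 24 h, with vehicle wells as negative controls. Positive controls were omeprazole for CYP1A2, phenobarbital for CYP2B6 and rifampicin for CYP3A4. mRNA was measured by TaqMan qRT-PCR normalised to PPIA (2^-ΔΔCT) and expressed as % of the positive control.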

Activity [2] [%] | SMILES | CC50 at 120 h [1] [µM]
94 | CCOC(=O)C1=C(CN2CCOC[C@H]2C(=O)O)NC(c2nccs2)=N[C@H]1c1cccc(F)c1 | 69
135 | CCOC(=O)C1=C(CN2CCOC[C@H]2C(=O)O)NC(c2nccs2)=N[C@H]1c1ccc(F)cc1F | > 100
 | COC(=O)C1=C(CN2CCOC[C@H]2C(=O)O)NC(c2nccs2)=N[C@H]1c1ccc(C)c(F)c1 | > 100
96 | COC(=O)C1=C(CN2CC(F)(F)C[C@H]2C(=O)O)NC(c2nccs2)=N[C@H]1c1ccc(F)cc1F | > 100
173 | CCOC(=O)C1=C(CN2CCOC[C@H]2C(=O)O)NC(c2nccs2)=N[C@H]1c1ccc(F)cc1Cl | > 100
52 | COC(=O)C1=C(CN2CC(F)(F)C[C@H]2C(=O)O)NC(c2nccs2)=N[C@H]1c1ccc(F)c(F)c1 | 56
36 | COC(=O)C1=C(CN2CCOC[C@H]2C(=O)O)NC(c2nccs2)=N[C@H]1c1ccc(F)c(F)c1 | > 100
41 | CCOC(=O)C1=C(CN2CCOC[C@H]2C(=O)O)NC(c2nccs2)=N[C@H]1c1ccc(F)c(F)c1 | > 100

SMILES | Activity [2] [%] | CC50 at 120 h [1] [µM]
CCOC(=O)C1=C(CN2CCOC[C@H]2C(=O)O)NC(c2nccs2)=N[C@H]1c1ccc(F)cc1 | 85 | 62

Source: ChEMBL document CHEMBL4414644, “A New Approach of Mitigating CYP3A4 Induction Led to the Discovery of Potent Hepatitis B Virus (HBV) Capsid Inhibitor with Optimal ADMET Profiles” (J Med Chem, 2019)
